Measurements as given in ChEMBL document CHEMBL1136911, “6,7-Dihydro-5H-pyrrolo[1,2-a] imidazoles as potent and selective alpha1A adrenoceptor partial agonists” (Bioorg Med Chem Lett, 2009).

Key:
[1] = Intrinsic clearance in human liver microsomes; format: ADME, Microsome
[2] = target: T1, Alpha-1A adrenergic receptor (Homo sapiens, UniProt P35348); test: Agonist activity at human adrenergic alpha1A receptor expressed in CHO cells assessed as calcium mobilization by FLIPR; format: functional, cell-based
T1 sequence (P35348 whole entry): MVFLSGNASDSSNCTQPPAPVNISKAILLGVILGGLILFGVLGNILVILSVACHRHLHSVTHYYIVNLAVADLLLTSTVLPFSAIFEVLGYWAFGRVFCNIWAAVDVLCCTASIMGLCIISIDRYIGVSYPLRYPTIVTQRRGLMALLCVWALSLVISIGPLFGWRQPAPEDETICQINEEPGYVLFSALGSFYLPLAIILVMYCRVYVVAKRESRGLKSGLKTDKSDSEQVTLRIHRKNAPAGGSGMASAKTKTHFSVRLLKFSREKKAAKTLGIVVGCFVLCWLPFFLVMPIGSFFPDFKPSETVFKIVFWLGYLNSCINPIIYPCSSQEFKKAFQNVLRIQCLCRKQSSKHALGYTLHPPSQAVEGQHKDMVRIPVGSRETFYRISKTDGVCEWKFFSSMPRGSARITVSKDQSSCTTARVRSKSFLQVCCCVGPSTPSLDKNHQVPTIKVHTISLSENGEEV

CYP2D6 = CYP2D6 (Homo sapiens, UniProt P10635); test: Inhibition of CYP2D6 at 3 uM; format: ADME
Sequence of CYP2D6 (P10635 whole entry): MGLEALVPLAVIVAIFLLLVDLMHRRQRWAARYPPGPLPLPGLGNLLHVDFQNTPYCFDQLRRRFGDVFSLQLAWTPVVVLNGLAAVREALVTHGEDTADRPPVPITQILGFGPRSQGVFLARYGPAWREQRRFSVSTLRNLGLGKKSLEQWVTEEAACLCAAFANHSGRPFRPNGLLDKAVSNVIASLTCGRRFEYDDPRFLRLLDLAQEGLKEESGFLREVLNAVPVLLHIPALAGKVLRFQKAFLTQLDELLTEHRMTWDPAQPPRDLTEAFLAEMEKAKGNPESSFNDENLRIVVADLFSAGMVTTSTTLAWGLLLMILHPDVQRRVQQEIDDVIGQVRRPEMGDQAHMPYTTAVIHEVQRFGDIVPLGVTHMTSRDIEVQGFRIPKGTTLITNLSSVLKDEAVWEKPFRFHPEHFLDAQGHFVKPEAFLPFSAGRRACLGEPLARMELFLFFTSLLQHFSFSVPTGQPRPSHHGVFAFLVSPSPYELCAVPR

CYP2C9 = CYP2C9 (Homo sapiens, UniProt P11712); test: Inhibition of CYP2C9 at 3 uM; format: ADME
Sequence of CYP2C9 (P11712 whole entry): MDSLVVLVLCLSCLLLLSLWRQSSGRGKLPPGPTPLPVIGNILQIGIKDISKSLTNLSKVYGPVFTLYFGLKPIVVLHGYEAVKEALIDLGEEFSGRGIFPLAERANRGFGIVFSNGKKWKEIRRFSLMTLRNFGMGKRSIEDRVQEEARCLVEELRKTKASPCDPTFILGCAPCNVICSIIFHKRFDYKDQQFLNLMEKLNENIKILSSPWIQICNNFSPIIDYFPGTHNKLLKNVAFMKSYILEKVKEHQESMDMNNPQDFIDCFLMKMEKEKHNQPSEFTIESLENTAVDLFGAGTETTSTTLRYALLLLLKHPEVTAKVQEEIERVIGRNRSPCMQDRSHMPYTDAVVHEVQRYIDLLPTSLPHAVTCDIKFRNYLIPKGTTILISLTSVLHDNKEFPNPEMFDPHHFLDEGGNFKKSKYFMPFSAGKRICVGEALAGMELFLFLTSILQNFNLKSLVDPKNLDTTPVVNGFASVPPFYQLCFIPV

[3] = target: T2, Alpha-1D adrenergic receptor (Homo sapiens, UniProt P25100); test: Agonist activity at human adrenergic Alpha-1D receptor expressed in CHO cells assessed as calcium mobilization by FLIPR; format: functional, cell-based
T2 sequence (P25100 whole entry): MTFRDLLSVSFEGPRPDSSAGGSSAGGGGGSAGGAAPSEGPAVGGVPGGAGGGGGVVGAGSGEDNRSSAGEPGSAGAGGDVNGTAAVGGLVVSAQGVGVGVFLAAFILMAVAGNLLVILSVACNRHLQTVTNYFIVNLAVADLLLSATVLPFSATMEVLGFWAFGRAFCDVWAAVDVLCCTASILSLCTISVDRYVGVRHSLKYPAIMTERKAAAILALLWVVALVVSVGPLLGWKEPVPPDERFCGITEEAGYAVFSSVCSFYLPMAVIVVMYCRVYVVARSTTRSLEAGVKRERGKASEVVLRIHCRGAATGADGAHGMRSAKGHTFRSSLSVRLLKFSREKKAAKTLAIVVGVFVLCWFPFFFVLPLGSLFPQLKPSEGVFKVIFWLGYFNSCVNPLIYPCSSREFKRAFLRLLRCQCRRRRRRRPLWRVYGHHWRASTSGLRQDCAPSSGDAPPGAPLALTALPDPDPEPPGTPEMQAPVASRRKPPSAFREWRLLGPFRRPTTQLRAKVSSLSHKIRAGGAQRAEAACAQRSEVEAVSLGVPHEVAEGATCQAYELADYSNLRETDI
Summary of the method: (§1)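 Human alpha1B (clone 11) or alpha1D (clone 23) receptor stably expressed in Chinese hamster ovary cells; receptor activation read as Gq-coupled calcium mobilisation with a calcium-sensitive fluorescent dye on FLIPR. Eleven-point concentration-response curves; Emax given as percent of the response to 10 µM phenylephrine. Values are geometric means of at least two experiments.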

[4] = target: T3, Alpha-2A adrenergic receptor (Homo sapiens, UniProt P08913); test: Inhibition of adrenergic alpha2A receptor
T3 sequence (P08913 whole entry): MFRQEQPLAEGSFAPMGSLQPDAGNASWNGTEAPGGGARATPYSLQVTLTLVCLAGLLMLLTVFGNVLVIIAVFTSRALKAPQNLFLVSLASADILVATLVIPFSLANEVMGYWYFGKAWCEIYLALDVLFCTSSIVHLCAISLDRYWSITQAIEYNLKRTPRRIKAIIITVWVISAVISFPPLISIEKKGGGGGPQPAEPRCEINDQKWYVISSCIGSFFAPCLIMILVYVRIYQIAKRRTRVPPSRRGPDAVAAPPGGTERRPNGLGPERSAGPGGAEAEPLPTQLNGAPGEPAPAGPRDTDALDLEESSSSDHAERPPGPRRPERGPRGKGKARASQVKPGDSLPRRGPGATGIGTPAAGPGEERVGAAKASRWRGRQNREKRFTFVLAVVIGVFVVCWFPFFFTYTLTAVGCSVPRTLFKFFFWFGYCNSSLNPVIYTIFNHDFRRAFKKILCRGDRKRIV

[5] = Apparent permeability from apical to basolateral side of MDCK cells expressing MDR1; format: ADME, cell-based, Canis lupus familiaris; details: dog, MDCK-MDR1
Summary of the method: (§2)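 MDCK cells expressing P-glycoprotein (mdr-1); transcellular flux measured at 10 µM substrate in the apical-to-basolateral and basolateral-to-apical directions, reported as Papp ×10^-6 cm s^-1.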

CYP3A4 = CYP3A4 (Homo sapiens, UniProt P08684); test: Inhibition of CYP3A4 at 3 uM; format: ADME
Sequence of CYP3A4 (P08684 whole entry): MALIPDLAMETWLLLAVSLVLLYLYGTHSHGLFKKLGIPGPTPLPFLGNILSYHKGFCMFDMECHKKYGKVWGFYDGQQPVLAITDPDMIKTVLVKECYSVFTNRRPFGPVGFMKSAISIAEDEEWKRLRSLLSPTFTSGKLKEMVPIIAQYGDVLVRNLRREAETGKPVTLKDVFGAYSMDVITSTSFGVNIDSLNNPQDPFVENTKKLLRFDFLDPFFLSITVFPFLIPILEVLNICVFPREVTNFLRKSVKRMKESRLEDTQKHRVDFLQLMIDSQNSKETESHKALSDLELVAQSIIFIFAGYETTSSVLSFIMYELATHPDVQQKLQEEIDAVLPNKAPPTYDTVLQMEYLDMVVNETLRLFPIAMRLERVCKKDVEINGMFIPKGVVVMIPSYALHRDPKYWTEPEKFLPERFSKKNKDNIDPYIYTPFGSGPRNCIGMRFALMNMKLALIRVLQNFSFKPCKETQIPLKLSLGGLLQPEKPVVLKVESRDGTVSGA

[6] = target: Voltage-gated inwardly rectifying potassium channel KCNH2 (Homo sapiens, UniProt Q12809); test: Inhibition of human ERG up to 22 uM
Sequence of Voltage-gated inwardly rectifying potassium channel KCNH2 (Q12809 whole entry): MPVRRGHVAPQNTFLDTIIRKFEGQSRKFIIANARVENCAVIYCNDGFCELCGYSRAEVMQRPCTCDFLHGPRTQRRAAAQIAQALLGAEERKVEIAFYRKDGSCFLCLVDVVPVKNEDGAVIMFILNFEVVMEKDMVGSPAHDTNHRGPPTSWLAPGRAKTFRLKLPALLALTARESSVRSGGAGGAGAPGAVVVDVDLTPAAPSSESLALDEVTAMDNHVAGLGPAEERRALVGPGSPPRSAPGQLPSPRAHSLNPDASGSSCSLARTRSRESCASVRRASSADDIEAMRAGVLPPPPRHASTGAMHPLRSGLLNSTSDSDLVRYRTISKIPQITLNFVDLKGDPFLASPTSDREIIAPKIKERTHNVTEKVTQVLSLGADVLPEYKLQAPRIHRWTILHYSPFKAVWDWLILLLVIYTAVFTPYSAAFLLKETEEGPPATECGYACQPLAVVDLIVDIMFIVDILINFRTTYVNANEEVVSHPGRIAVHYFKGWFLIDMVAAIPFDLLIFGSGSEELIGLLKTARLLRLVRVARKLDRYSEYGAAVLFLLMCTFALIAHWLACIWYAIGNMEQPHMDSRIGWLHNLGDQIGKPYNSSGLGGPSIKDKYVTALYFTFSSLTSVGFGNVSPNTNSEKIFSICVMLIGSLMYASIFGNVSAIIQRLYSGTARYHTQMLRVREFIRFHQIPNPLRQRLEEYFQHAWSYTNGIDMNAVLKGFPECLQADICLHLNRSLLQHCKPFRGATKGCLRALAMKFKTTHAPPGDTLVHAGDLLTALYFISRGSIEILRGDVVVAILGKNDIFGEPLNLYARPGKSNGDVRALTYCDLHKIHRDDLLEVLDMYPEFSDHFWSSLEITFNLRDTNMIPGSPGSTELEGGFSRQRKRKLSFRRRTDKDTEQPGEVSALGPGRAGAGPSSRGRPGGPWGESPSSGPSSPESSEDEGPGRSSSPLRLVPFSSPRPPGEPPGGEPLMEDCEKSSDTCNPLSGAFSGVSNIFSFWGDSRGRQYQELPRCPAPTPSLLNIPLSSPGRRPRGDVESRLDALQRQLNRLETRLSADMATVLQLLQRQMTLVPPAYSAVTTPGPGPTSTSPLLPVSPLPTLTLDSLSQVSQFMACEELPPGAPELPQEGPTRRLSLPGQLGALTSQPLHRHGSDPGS

[7] = Lipophilicity, log D at pH 7.4; details: buffer
[8] = target: T4, Alpha-1B adrenergic receptor (Homo sapiens, UniProt P35368); test: Agonist activity at human adrenergic Alpha-1B receptor expressed in CHO cells assessed as calcium mobilization by FLIPR; format: functional, cell-based; summary of the method: as §1
T4 sequence (P35368 whole entry): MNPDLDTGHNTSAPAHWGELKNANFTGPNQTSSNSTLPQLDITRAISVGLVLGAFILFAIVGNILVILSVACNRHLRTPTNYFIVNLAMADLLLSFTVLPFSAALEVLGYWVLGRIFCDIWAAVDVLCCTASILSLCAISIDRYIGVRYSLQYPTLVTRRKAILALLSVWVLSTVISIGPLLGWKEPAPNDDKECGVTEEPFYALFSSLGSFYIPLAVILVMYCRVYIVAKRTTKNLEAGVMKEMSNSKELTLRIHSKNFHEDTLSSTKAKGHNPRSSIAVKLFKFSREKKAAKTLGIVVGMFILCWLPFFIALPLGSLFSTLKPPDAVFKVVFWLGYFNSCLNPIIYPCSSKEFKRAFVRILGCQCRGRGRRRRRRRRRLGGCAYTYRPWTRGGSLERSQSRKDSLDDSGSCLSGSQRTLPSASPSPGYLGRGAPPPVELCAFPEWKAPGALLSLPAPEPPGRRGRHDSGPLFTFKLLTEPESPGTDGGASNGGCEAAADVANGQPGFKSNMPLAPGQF

[9] = Apparent permeability from basolateral to apical side of MDCK cells expressing MDR1; format: ADME, cell-based, Canis lupus familiaris; details: dog, MDCK-MDR1; summary of the method: as §2
CYP1A2 = target: T5, CYP1A2 (Homo sapiens, UniProt P05177); test: Inhibition of CYP1A2 at 3 uM; format: ADME
T5 sequence (P05177 whole entry): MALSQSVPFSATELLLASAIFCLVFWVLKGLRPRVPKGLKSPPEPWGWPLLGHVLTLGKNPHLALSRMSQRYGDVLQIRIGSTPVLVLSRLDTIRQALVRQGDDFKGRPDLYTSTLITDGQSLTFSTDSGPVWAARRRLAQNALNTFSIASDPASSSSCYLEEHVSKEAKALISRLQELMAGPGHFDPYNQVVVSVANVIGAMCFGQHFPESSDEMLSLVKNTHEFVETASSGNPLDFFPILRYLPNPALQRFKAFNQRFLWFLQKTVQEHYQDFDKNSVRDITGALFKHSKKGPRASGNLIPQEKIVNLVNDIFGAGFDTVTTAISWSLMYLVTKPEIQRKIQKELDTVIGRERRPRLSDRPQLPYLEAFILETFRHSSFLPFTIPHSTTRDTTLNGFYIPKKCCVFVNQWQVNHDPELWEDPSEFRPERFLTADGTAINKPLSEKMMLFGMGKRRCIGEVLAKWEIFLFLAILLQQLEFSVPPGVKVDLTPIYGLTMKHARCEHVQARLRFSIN

microsomal CLint [1]: < 8 µL/min/mg | EC50 [2]: 1 nM | inhibition at 3 µM (CYP2D6): < 10% | inhibition at 3 µM (CYP2C9): < 10% | EC50 [3]: > 2600 nM | Ki [4]: > 2780 nM | Papp A→B [5]: 34 ×10⁻⁶ cm/s | inhibition at 3 µM (CYP3A4): < 10% | logD [7]: 1.3 | EC50 [8]: > 10000 nM | Papp B→A [9]: 39 ×10⁻⁶ cm/s | inhibition at 3 µM (CYP1A2): < 10%
Structure (SMILES): Fc1ccc(-c2cncnc2)c(C2Cc3nccn3C2)c1 (stereo not drawn)
inhibition (INH) [6]: Not Active
